Reference: ChEMBL document CHEMBL1144427, “Synthesis and in vitro and in vivo antitumor activity of 2-phenylpyrroloquinolin-4-ones” (J Med Chem, 2005)
Counter-ions that a name gives are not always drawn.

What was measured:
[1] = Cytotoxic activity against human tumor Hep 3B cell line; type: functional; conditions: Hep3B
How it was run: (§1)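 DMEM with 10% heat-inactivated FBS and antibiotics used for culture. Cells plated at 10⁴/well; after 24 h, 72 h exposure to 0.01–100 µM (final) compound. Survival measured by MTT (4 h), SDS/HCl solubilisation for 18 h at 37 °C, absorbance at 550 nm. IC50 is the concentration giving 50% absorbance reduction versus untreated cells, from 6–8 wells across at least two experiments.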

[2] = Cytotoxic activity against human tumor PLC/PRF/5 cell line; type: functional; how it was run: as §1
MCF7 = assay: Cytotoxic activity against human tumor MCF-7 cell line; type: functional, cell-based; how it was run: as §1
[3] = Cytotoxic activity against human tumor Aro cell line; type: functional, cell-based; how it was run: as §1
[4] = Cytotoxic activity against human tumor PT45 cell line; type: functional, cell-based; conditions: PT-45
How it was run: (§2)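 Cells kept in RPMI with 10% heat-inactivated FBS and penicillin/streptomycin. MTT assay: 10⁴ cells/well seeded, exposed after 24 h to compound at 0.01–100 µM final for 72 h. MTT was added for 4 h, then SDS/HCl for 18 h at 37 °C, and absorbance read at 550 nm. IC50 is the concentration halving absorbance versus untreated cells, from 6–8 wells in at least two independent experiments.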

OVCAR-3 = assay: Cytotoxic activity against human tumor Ovcar-3 cell line; type: functional, cell-based; how it was run: as §2
[5] = Cytotoxic activity against human tumor Mia Paca 2 cell line; type: functional, cell-based; how it was run: as §2
IGROV-1 = assay: Cytotoxic activity against human tumor Igrov-1 cell line; type: functional, cell-based; how it was run: as §2
HT-29 = assay: Cytotoxic activity against human tumor HT-29 cell line; type: functional, cell-based; how it was run: as §1
[6] = Cytotoxic activity against human tumor C8305 cell line; type: functional, cell-based; how it was run: as §2
HepG2 = assay: Cytotoxic activity against human tumor Hep G2 cell line; type: functional, cell-based; how it was run: as §1
[7] = Cytotoxic activity against human tumor NCI-H295 cell line; type: functional, cell-based
How it was run: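 Grown in RPMI with 2% FBS, insulin-transferrin-selenium and penicillin/streptomycin. MTT read-out: 10⁴ cells/well, compound 0.01–100 µM final added after 24 h, 72 h exposure. MTT for 4 h, solubilised in SDS/HCl for 18 h at 37 °C, absorbance at 550 nm. IC50 is the concentration cutting absorbance 50% versus control, from 6–8 replicate wells over two or more independent experiments.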

[8] = Cytotoxic activity against human tumor SW 13 cell line; type: functional, cell-based
How it was run: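 Maintained in Leibovitz medium with 10% FBS and penicillin/streptomycin. Colorimetric MTT assay: 10⁴ cells/well, compound at 0.01–100 µM final from 24 h after seeding, for 72 h. MTT for 4 h, then SDS in 0.01 N HCl for 18 h at 37 °C, absorbance at 550 nm. IC50 is the concentration halving absorbance versus control, from 6–8 wells in at least two independent runs.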

A 172 = assay: Cytotoxic activity against human tumor A-172 cell line; type: functional, cell-based; how it was run: as §2

Structure (SMILES) | IC50 [1] | IC50 ([2]; Homo sapiens, PLC-PRF-5) | IC50 (MCF7; Homo sapiens, MCF7) | IC50 ([3]; Homo sapiens, ARO) | IC50 [4] | IC50 (OVCAR-3; Homo sapiens, OVCAR-3) | IC50 [5] | IC50 (IGROV-1; Homo sapiens, IGROV-1) | IC50 (HT-29) | IC50 ([6]; Homo sapiens, C8305) | IC50 (HepG2; Homo sapiens, HepG2) | IC50 ([7]; Homo sapiens, NCI-H295) | IC50 ([8]; Homo sapiens, SW13) | IC50 (A 172) | also measured
O=[N+]([O-])c1cccc(-c2cc(O)c3ccc4[nH]ccc4c3n2)c1 | 50 µM | > 100 µM | 70 µM | 80 µM | > 100 µM | 50 µM | > 100 µM | 80 µM | > 100 µM | > 100 µM | > 100 µM | 60 µM | 60 µM | > 100 µM | 
Nc1cccc(-c2cc(O)c3ccc4[nH]ccc4c3n2)c1 [listing 1 of 2 here] |  |  |  |  |  |  |  |  |  |  |  |  |  |  | IC50 [2]: > 100 µM; IC50 (MCF7; mcf7): > 100 µM; IC50 ([3]; aro): > 100 µM; IC50 (OVCAR-3; ovcar-3): > 100 µM; IC50 (IGROV-1; igrov-1): > 100 µM; IC50 ([6]; c8305): > 100 µM; IC50 (HepG2; hepg2): > 100 µM; IC50 ([7]; nci-h295): > 100 µM; IC50 ([8]; sw 13): > 100 µM
Oc1ccnc2c1ccc1[nH]ccc12 | > 100 µM | > 100 µM | > 100 µM | > 100 µM | > 100 µM | > 100 µM | > 100 µM | > 100 µM | > 100 µM | > 100 µM | > 100 µM | > 100 µM | > 100 µM | > 100 µM | 
CC[C@]1(O)C[C@H]2CN(CCc3c([nH]c4ccccc34)[C@@](C(=O)OC)(c3cc4c(cc3OC)N(C=O)[C@H]3[C@@](O)(C(=O)OC)[C@H](OC(C)=O)[C@]5(CC)C=CCN6CC[C@]43[C@@H]65)C2)C1 [VINCRISTINE SULFATE] | 0.1 µM | 0.1 µM | 0.01 µM | < 0.0001 µM | 0.1 µM | 0.01 µM | 0.01 µM | 0.01 µM | 0.1 µM | 0.1 µM | 0.1 µM | 0.1 µM | 0.001 µM | > 100 µM | 
Cc1cc(O)c2ccc3[nH]ccc3c2n1 | > 100 µM | > 100 µM | > 100 µM | > 100 µM | > 100 µM | > 100 µM | > 100 µM | > 100 µM | > 100 µM | > 100 µM | > 100 µM | > 100 µM | > 100 µM | > 100 µM | 
O=[N+]([O-])c1ccc(-c2cc(O)c3ccc4[nH]ccc4c3n2)cc1 | 30 µM | > 100 µM | 60 µM | > 100 µM | > 100 µM | 50 µM | > 100 µM | 60 µM | > 100 µM | > 100 µM | 100 µM | 80 µM | 50 µM | > 100 µM | 
Oc1cc(-c2ccccc2)nc2c1ccc1[nH]ccc12 | 4 µM | 8 µM | 4 µM | 8 µM | 100 µM | 2 µM | 4 µM | 5 µM | 60 µM | 10 µM | 4 µM | 8 µM | 3 µM | 100 µM | 
COc1cccc(-c2cc(O)c3ccc4[nH]ccc4c3n2)c1 | 2 µM | 7 µM | 1 µM | 4 µM | 100 µM | 1 µM | 5 µM | 3 µM | 50 µM | 10 µM | 2 µM | 3 µM | 0.7 µM | > 100 µM | 
Cn1ccc2c3nc(-c4ccccc4)cc(O)c3ccc21 | 1 µM | 7 µM | 4 µM | 5 µM | 100 µM | 2 µM | 8 µM | 3 µM | 50 µM | 10 µM | 1 µM | 2 µM | 0.9 µM | > 100 µM | 
Oc1cc(-c2cccs2)nc2c1ccc1[nH]ccc12 | 50 µM | 80 µM | 30 µM | 80 µM | 100 µM | 20 µM | > 100 µM | 15 µM | > 100 µM | 100 µM | 10 µM | 40 µM | 50 µM | > 100 µM | 
Nc1cccc(-c2cc(O)c3ccc4[nH]ccc4c3n2)c1 [listing 2 of 2 here] | > 100 µM | 50 µM | 50 µM | 70 µM | > 100 µM |  | > 100 µM |  | > 100 µM | 80 µM | 50 µM | 50 µM |  | > 100 µM | IC50 (OVCAR-3; ovcar-3): 30 µM; IC50 (IGROV-1; igrov-1): 30 µM; IC50 ([8]; sw 13): 10 µM
